Shown are actives, neighbours in structure and some others; about 12% of the full set was active somewhere.
Autophagy mod – alters autophagy in cells | MEF GFP-LC3 puncta imaging; test concentration mostly 10 µM | calls only at 10 µM (by protocol) | 190,000 compounds, 0.98% hits | AID 463193;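 active = percentage of spot-positive cells more than 3 SD above its plate mean, without a fluorescence outlier flag or 80% toxicity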;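 note: spot-positive cell cutoff set from DMSO-treated cells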
CHOP inh – blocks CHOP induction under ER stress; CHO-K1 CHOP-promoter luciferase, tunicamycin-induced, 15-18 h; inhibition, % at 10 µM; 220,000 compounds, 3.8% hits; AID 2732;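 active = compounds that reduced the stress-induced luciferase reporter signal by more than about 70% of percent inhibition, limit read from the data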;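 note: 0% = tunicamycin plus vehicle and 100% = wells without tunicamycin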
MT stabilize HCS – stabilizes microtubules in HeLa cells; HeLa tubulin immunostaining HCS, 24 h; share of cells brighter than vehicle mean+2SD; % tubulin-high responders, % at 10 µM; 200,000 compounds, 0.83% hits; AID 2205;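 active = plate Z-score above 3 for both tubulin-high and condensed-nucleus cell shares, with cell loss under 80%, at 10 µM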;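 note: anti alpha tubulin signal scored within the nucleus-defined area of each cell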
bCat nuc transl – beta-catenin nuclear translocation modulation. HeLa beta-catenin nuclear translocation, immunofluorescence imaging. nuclear translocation activity, % at 5 µM. 190,000 compounds, 0.3% hits. AID 1665;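 active = nuclear translocation activity above 50% at 5 µM, with a well cell count of 50 or more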;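 note: per-cell ratio of nuclear to cytoplasmic median beta-catenin stain intensity; plate controls were DMSO negative control for no effect and GSK-3 inhibitor IX positive control for full effect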
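Assay system: human HeLa cells, native beta-catenin; doses: 5 µM primary, 0.02–20 µM confirmation; incubation: compound treatment 24 h, 37°C, 5% CO2; technique: fluorescence imaging of beta-catenin antibody stain plus DAPI; measure: % activation, nuclear-to-cytoplasmic median beta-catenin signal ratio per cell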
Dynein transport – dynein cargo transport inhibition; 3617.4 mouse cells, GR-EGFP nuclear translocation imaging; test concentration mostly 20 µM; stimulated with dexamethasone, 1 µM; hits give low values; z-score, hits read low; 220,000 compounds, 0.47% hits; AID 1381;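 active = plate z-score of nuclear minus cytoplasmic receptor signal below a set negative limit, without overly bright fluorescence or cell loss, cut at about -3.5 in these data, passing the limit was not always enough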;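 note: z-score of nuclear minus cytoplasmic ring GR-EGFP intensity difference per well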
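medium = tetracycline-free induction medium containing charcoal-stripped FBS | probe or stimulus = dexamethasone, 1.0 µM final | timing = 48 h induction, then 1 h compound, then 30 min agonist, 37 °C | detection = automated 10x imaging of fixed Hoechst-stained cells | read-out basis = nuclear versus cytoplasmic GR-EGFP signal, averaged per well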
Lmaj promast – reduces viability of Leishmania major promastigotes; resazurin fluorescence viability; inhibition, % at 10 µM; 200,000 compounds, 9% hits; AID 1063; in the data active = inhibition above about 50%;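 note: promastigotes grown with compound for 44 hours at 28 °C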
CHOP inh conf – confirmation of CHOP induction inhibitors; shares compounds with CHOP inh; CHO-CHOP promoter luciferase reporter, tunicamycin-induced, luminescence; inhibition, % at 10 µM; 2,100 compounds, 45% hits;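 active = mean of three repeat readings of reporter signal inhibition above a set limit, cut at about 70% in these data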;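 note: 0% = tunicamycin plus vehicle and 100% = wells lacking tunicamycin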
An asterisk follows results filed as active; i = inactive; . = no result given; + = active, no number.

SMILES | Autophagy mod | CHOP inh | MT stabilize HCS | bCat nuc transl | Dynein transport | Lmaj promast | CHOP inh conf
CCCN=C1CC(C)(C)CC(=O)/C1=C(/O)CCC | i | 26.2 | 1.2 | -2.7 | -0.533 | -1.0 | .
CC(C)(C)c1ccc(NC(=O)C(=O)C2C(=O)Nc3ccccc32)cc1 (stereo unspecified) | i | 101.5* | 2.0 | 2.4 | -0.174 | 3.8 | 47.5
O=C(Nc1ccc(CN2CCS(=O)(=O)CC2)cc1)c1ccc(Cl)cc1 | . | -4.1 | . | 0.5 | -1.07 | . | .
O=[N+]([O-])c1cc(C(F)(F)F)cc([N+](=O)[O-])c1Sc1n[nH]c(C(F)(F)F)n1 | . | 17.8 | . | 0.5 | -3.01 | . | .
Brc1cccc(CNc2nc3ccccc3n2CCN2CCCCC2)c1 | . | -6.6 | . | 0.5 | 0.948 | . | .
COC(=O)C(C)Sc1nc2c(c(-c3ccc(OC)cc3)c1C#N)-c1ccccc1C2=O (stereo unspecified) | i | . | 2.4 | . | -0.68 | 2.8 | .
COc1ccc(N2C(=O)C3CCCN3C2c2ccc(C)o2)cc1 (stereo unspecified) | i | -15.9 | 6.9 | -1.1 | -0.365 | -7.6 | .
COC(=O)c1c(NC(=O)Nc2ccc(Cl)cc2)sc(C)c1C | i | 99.8* | 1.5 | 0.9 | -0.185 | -4.5 | 99.3*
CCc1nnc(NC(=O)CSc2ccc(-c3nc4ccc(C)cc4[nH]3)cn2)s1 | i | 99.6* | 5.2 | 0.7 | -0.00672 | 2.9 | 1.3
Cc1cccc(NC(=O)CSc2nc(C)c(CC(=O)c3ccc(Br)cc3)c(C)c2C#N)c1C | i | 102.5* | 4.3 | 1.6 | -1.58 | -6.1 | 106.4*
COc1cccc(N/C(SCc2ccccc2C)=C(/C#N)C(=O)NCc2cccs2)c1 | i | 21.4 | 3.8 | 1.2 | -0.21 | 3.5 | .
CC(=O)Nc1ccccc1C(=O)C(=O)Nc1ccc(C(=O)NCC2CCCO2)cc1 (stereo unspecified) | i | -1.9 | 4.0 | 2.6 | -0.27 | -1.4 | .
COc1cc(C(=O)NNC(=S)Nc2ccc(S(N)(=O)=O)cc2)cc(OC)c1OC | i | -16.8 | 7.4 | 0.3 | -0.182 | -8.4 | .
OCC1CCN(Cc2cn(Cc3ccccc3)nc2-c2cc3ccccc3o2)CC1 | i | -7.2 | 2.9 | -1.7 | 1.32 | 19.0 | .
COc1ccc(CCNC2CCN(C)CC2)cc1OC | i | -9.3 | 1.4 | -4.6 | 1.44 | -5.9 | .
O=C(CN1C(=O)S/C(=C\c2ccc(Cl)cc2)C1=O)NNC(=O)c1ccccc1O | i | 105.5* | 3.5 | -0.1 | -0.961 | -9.0 | 14.2
COc1ccc(CNC(=O)Cn2nc(-c3ccc4c(c3)OCCO4)ccc2=O)cc1 | i | 7.9 | 6.3 | -1.9 | -0.509 | 2.4 | .
O=C(CCl)Nc1ccc(N=Nc2ccccc2)cc1 | i | 102.5* | 4.9 | . | -0.822 | 99.9* | 9.1
CCCC(=O)N1CCN(Cc2ccc3c(c2)OCO3)CC1 | i | 5.4 | 3.8 | -4.2 | -0.246 | -9.2 | .
O=S(=O)(NC1CC1)c1ccc(S(=O)(=O)N2CCCC3(CCCCC3)C2)cc1 | i | 97.4* | 2.8 | . | -0.527 | -2.2 | 98.4*
COc1ccc(C2NCCc3c2[nH]c2ccccc32)cc1CSc1nc2ccccc2s1 (stereo unspecified) | i | 99.5* | 8.2 | -1.6 | -0.894 | 60.4* | 45.0
COc1cccc(CNC(=O)CCC2CCCN(C(=O)CCn3cncn3)C2)c1 (stereo unspecified) | i | -5.7 | 5.1 | 0.0 | 1.07 | -2.9 | .
O=C(CCCCCN1C(=O)c2cccc3cccc(c23)C1=O)NCCO | i | -6.7 | 6.2 | 0.0 | -0.506 | 1.0 | .
CC(C)Cn1c(N)c(C(=O)COC(=O)C2CCCCC2)c(=O)n(C)c1=O | i | 99.7* | 2.8 | -3.8 | 0.307 | -9.4 | 77.8*
COc1ccc(OC)c(C(C)NC=O)c1 (stereo unspecified) | i | -22.7 | 1.9 | 0.3 | 2.3 | 0.5 | .
SMILES | Autophagy mod | CHOP inh | MT stabilize HCS | bCat nuc transl | Dynein transport | Lmaj promast | CHOP inh conf
CC(C)CSc1nc(N2CCOCC2)c2c(c1C#N)CC(C)(C)SC2 | i | 36.4 | 3.7 | -7.8 | -0.517 | 2.3 | .
CCOC(=O)c1c(C)n(C)c2cc(Br)c(C(=O)OC)cc12 | i | 27.0 | 8.6 | 1.3 | 2.95 | 0.6 | .
CN(C(=O)c1ccc2c(Cl)c3c(nc2c1)CCC3)c1ccccc1 | i | 7.6 | 2.4 | 2.8 | -0.949 | 8.0 | .
COC(=O)CCS(=O)(=O)c1nc(-c2ccccc2)cc(C(F)(F)F)n1 | i | 106.4* | 3.9 | 2.2 | -2.43 | 3.3 | 31.8
CCC(C)[C@H](NC(=O)NCCCOC(C)C)C(=O)OC (stereo partly specified) | . | 4.3 | . | -0.3 | 0.00502 | . | .
N[C@@H](CO)c1nnc([C@H](CCC(=O)O)NC(=O)C2CCNCC2)o1 | i | 0.8 | 2.2 | 0.6 | -0.54 | -1.6 | .
COc1ccc2c(c1)c(C(=O)N/N=C/c1ccc(Cl)cc1)c(C)n2C | . | 3.8 | . | -0.1 | 0.476 | . | .
C=CCOc1ccc(/C=C2\SC(=Nc3cccnc3)NC2=O)cc1 | . | 101.1* | . | 0.8 | 1.15 | . | -3.3
CC(C)NC(=S)N1CCN(Cc2ccc3c(c2)OCO3)CC1 | i | -8.7 | 5.1 | 1.1 | -0.676 | -5.1 | .
COC(=O)c1nnn(-c2nonc2N)c1COc1ccc(C=O)cc1OC | i | 8.7 | 3.3 | 0.2 | 0.957 | 1.6 | .
Cc1ccc(S(=O)(=O)Nc2ccc(Cl)cc2)cc1NC(=O)c1cc2c(s1)CCCC2 | i | 103.5* | 3.1 | 1.3 | -0.542 | 17.4 | 65.7
Cc1ccc(OCC(=O)N2CCN(c3nnc(-c4ccc(C)cc4)c4ccccc34)CC2)cc1 | i | 97.4* | 1.1 | . | 0.0647 | 30.3 | 74.6*
CN1C(=O)CSC1=NCC12CC3CC(CC(C3)C1)C2 | i | 104.7* | 3.0 | -2.9 | -0.235 | 0.0 | 6.8
O=C(Nc1ccc(Cl)cc1)Nc1nc(-c2ccccc2O)cs1 | . | 103.9* | . | -0.5 | 1.49 | . | 50.7
Cc1ccc(CCc2nnc(SCC(=O)Nc3ccccc3Cl)n2-c2ccccc2)o1 | i | 32.9 | 5.4 | -0.5 | -0.294 | 6.0 | .
CC(C)(C)c1cc(C(c2cccnc2)N2CCN(CCO)CC2)cc(C(C)(C)C)c1O (stereo unspecified) | i | 110.3* | 3.9 | . | -2.98 | 100.2* | -59.8
CCOC(=O)CCS(=O)(=O)c1nc(-c2ccccc2)cc(C(F)(F)F)n1 | i | . | 2.5 | -1.4 | -1.77 | 7.9 | 136.4*
O=C(N/N=C/c1c[nH]c2ccccc12)C1CC1(c1ccccc1)c1ccccc1 (stereo unspecified) | i | 100.3* | 4.7 | -1.3 | 2.51 | 16.9 | 33.9
Brc1ccc(OCc2ccccc2)c(CNCC2CCCO2)c1 (stereo unspecified) | i | 17.8 | 4.7 | -7.5 | 0.228 | 39.1 | .
CC(C)(C)c1cc(-c2csc(Nc3ccccc3)[n+]2Cc2ccc(C(=O)O)cc2)cc(C(C)(C)C)c1O | . | 106.4* | . | 0.2 | -0.398 | . | 120.7*
Cc1occc1-c1nnc(SCC(=O)Nc2nc(C(C)(C)C)cs2)o1 | i | 103.2* | 1.3 | 7.3 | 0.756 | 5.9 | 59.9
